Arr AP2 block: inhibitors of human beta-arrestin and AP2 interaction; inhibition, % at 10 µM; 0.31% of 340,000 active; FITC-arrestin peptide / GST-AP2 beads, flow cytometry; AP2 beta2 appendage carries R879A mutation; AID 504490;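 active = inhibition above a set limit, near 3 SD of compounds lacking own fluorescence, cut at about 54% in these data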
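Test system: GST-tagged AP2 beta2-adaptin appendage (R879A) on 4 µm glutathione beads; also added: fluorescein-tagged arrestin peptide at 50 nM final; timing: 12 min plus 1 h, RT; signal: flow cytometry, FL1 (488/535 nm); read-out: percent drop in bead-associated FITC signal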
PLCg1 inh: inhibitors of human phospholipase C gamma1; 0.84% of 370,000 active; P19174; inhibition, % at 12.2 µM; purified PLC-gamma1, fluorogenic substrate, fluorescence; in the data active = inhibition above about 9.5%
NTR1 agonist: activates human neurotensin receptor 1; P30989; NTR1-U2OS beta-arrestin-GFP spot imaging, agonist mode; activation, % at 20 µM; 0.17% of 330,000 active; AID 493036;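 active = activation at or above 40% of the spot to cytoplasm intensity ratio, with at least 20 cells analyzed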
PLCb3 inh: PLC-beta3 (human) inhibition, primary screen | Q01970 | Purified PLC-beta3, fluorogenic substrate, fluorescence | inhibition, % at 12.2 µM | 0.18% of 370,000 active | AID 720704; in the data active = inhibition above about 11%
Target sequence (Q01970 whole entry, looked up): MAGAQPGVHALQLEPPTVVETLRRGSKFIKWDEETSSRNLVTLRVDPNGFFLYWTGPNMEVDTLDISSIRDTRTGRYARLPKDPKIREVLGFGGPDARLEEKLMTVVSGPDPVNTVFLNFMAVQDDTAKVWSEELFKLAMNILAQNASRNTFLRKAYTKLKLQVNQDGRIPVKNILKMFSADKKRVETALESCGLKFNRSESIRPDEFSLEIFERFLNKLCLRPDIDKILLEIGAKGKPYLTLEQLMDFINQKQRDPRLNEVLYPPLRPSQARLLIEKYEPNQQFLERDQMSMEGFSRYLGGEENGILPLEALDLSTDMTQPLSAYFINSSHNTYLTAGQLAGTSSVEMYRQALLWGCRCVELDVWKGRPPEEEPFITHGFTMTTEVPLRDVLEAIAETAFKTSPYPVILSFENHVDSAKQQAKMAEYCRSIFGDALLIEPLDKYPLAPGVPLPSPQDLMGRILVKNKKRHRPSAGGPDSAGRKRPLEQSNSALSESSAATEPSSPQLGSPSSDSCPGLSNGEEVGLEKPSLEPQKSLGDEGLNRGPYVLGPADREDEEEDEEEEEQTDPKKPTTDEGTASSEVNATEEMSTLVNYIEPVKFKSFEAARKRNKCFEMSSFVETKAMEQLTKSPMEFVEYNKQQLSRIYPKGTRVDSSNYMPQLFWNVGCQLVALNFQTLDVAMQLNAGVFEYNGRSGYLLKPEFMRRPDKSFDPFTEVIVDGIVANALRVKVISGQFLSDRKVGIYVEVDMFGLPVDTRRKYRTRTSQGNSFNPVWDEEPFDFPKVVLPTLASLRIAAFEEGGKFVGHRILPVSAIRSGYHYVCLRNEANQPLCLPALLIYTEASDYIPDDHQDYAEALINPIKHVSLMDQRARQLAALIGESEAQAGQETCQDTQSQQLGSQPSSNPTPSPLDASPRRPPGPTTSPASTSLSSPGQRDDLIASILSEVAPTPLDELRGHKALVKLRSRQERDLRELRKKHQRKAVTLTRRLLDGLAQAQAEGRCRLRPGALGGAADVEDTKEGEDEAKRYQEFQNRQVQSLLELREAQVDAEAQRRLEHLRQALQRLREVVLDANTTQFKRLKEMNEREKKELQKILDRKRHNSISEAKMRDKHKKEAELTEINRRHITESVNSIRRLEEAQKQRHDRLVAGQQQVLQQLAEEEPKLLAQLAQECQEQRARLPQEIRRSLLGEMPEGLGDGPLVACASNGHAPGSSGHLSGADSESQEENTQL
NTR1 ag confirm: NTR1 (human) agonism, confirmed; shares compounds with NTR1 agonist; NTR1-U2OS beta-arrestin-GFP translocation imaging; activation, % at 20 µM; 38% of 480 active; AID 504550;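 active = mean activation at 20 µM of at least 40%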
A number is an active result; i = inactive; nt = no result given. Shown are actives, neighbours in structure and some others; about 1.3% of the full set was active somewhere.

SMILES | Arr AP2 block | PLCg1 inh | NTR1 agonist | PLCb3 inh | NTR1 ag confirm
Cn1ccnc1Sc1cc(NCCCO)c([N+](=O)[O-])c2nonc12 | i | i | 45 | i | 72
O=c1cc(-c2ccc(O)cc2)oc2cc(O)c(C3OC(CO)C(O)C(O)C3O)c(O)c12 (stereo not drawn) | i | i | 40.8 | i | 52.3
COc1ccc(/C=N/Nc2nc(-c3cccc(S(=O)(=O)N4CCCC4)c3)cs2)cc1OC | i | i | i | i | nt
CCOc1cc(/C=C2/C(=O)ON=C2C)ccc1OCc1ccccc1 | nt | i | 48 | i | 54
CC(C)Cn1c(N)c(C(=O)CSc2ncccn2)c(=O)n(C)c1=O | i | i | i | i | nt
OC(CNCCc1ccc(Cl)cc1)COc1cc(Cl)ccc1Cl (stereo not drawn) | i | i | 40.9 | i | i
CCn1cc(C(=O)N2CCc3ccccc32)c(=O)c2cc(S(=O)(=O)N3CCOCC3)ccc21 | i | i | i | i | nt
CC(C)=CCCC1=CC[C@H]2[C@@H](C1)C(C(C)C)=CC(=O)[C@@]2(C)O | nt | i | nt | i | nt
COC(=O)c1ccc2c(=O)n(CCCCCC(=O)N3CCN(c4ccccc4)CC3)c(=O)[nH]c2c1 | i | i | 46.6 | i | 64.2
CCN1C(=O)/C(=C\N(C)C)S/C1=N\S(=O)(=O)c1ccc(C)cc1 | i | i | i | i | nt
CCOc1ccc(-c2[nH]ncc2-c2ccc(Cl)cc2)c(O)c1 | i | i | 55.4 | i | i
CCCCC(=O)N1CCC(NS(=O)(=O)c2ccc3c(c2)CCN3C(C)=O)CC1 | nt | i | nt | i | nt
CCOc1ccc(Br)cc1S(=O)(=O)Nc1ccccc1N1CCOCC1 | i | i | 49.4 | i | 54.5
C/C(=N\NC(=O)c1ccc(C)cc1C)c1ccc2c(c1)Nc1ccccc1S2 | i | i | 42.8 | i | i
CC(=O)c1cccc(Nc2nc(-c3sc(C)nc3C)cs2)c1 | i | i | 54 | i | i
COc1ccc(N2CCN(c3nc(NCCc4ccc(OC)c(OC)c4)nc(OC)n3)CC2)cc1 | i | i | 44 | i | i
COc1ccc(CCNC(=O)c2cc3c(C)nn(-c4ccccc4)c3s2)cc1OC | nt | i | nt | i | nt
CCN1C(=O)/C(=C/N(C(C)=O)c2ccccc2)N(c2ccccc2)C1=S | i | i | 41.8 | i | 60.7
O=C(OC12CCCN(C1)/C(=C/c1ccccc1)C2)c1ccc(Cl)cc1 (stereo not drawn) | nt | i | nt | i | nt
CCc1ccc(/C=C2/C(=O)N(c3ccccc3)C(=S)N2CC(=O)OC)s1 | i | i | i | i | nt
O=[N+]([O-])c1ccc(C2CC(c3ccccc3)=Nc3ccccc3S2)cc1 (stereo not drawn) | i | i | 62 | i | i
CN(C)CC(=O)N[C@@H]1C[C@@H]2O[C@@H](CO)CC[C@@H]2O[C@@H]1CCc1ccc(C#Cc2ccccc2)cc1 | nt | i | nt | i | nt
O=C(CN(c1cccc(C(F)(F)F)c1)S(=O)(=O)c1ccc(Cl)c([N+](=O)[O-])c1)NCc1ccccc1 | i | i | 42.9 | i | i
O=C(NCc1ccco1)C1CC(=O)N(c2cccc(Cl)c2)C1 (stereo not drawn) | i | i | i | i | nt
O=C(Nc1ccc(Cl)c(Cl)c1)Nc1nc(-c2ccccc2)cs1 | i | i | 47.1 | i | i
SMILES | Arr AP2 block | PLCg1 inh | NTR1 agonist | PLCb3 inh | NTR1 ag confirm
O=C1Nc2ccccc2/C1=C\C(=O)c1ccccc1 | i | i | i | i | nt
COC(=O)[C@]12C[C@H](CC(=O)NCCc3ccccc3OC)C(=O)N(Cc3ccc(Cl)cc3Cl)C1=C[C@H](C1CCCC1)O[C@@H]2C | nt | i | nt | i | nt
Cn1cc(C(=O)c2ccc(Cl)cc2Cl)cc1C(=O)N/N=C(\N)COc1ccc(Cl)cc1 | i | i | i | i | nt
COc1ccc(S[C@]2(C(=O)N3CCN(C(C)=O)CC3)CC(=O)N(C(=O)/C=C/c3ccccc3)[C@@H]2c2ccc(OC)cc2)cc1 | nt | i | nt | i | nt
Cc1cc(Br)c2c(c1)/C(=C/C(=O)c1cccs1)C(=O)N2 | i | i | 63 | i | 41
Cc1ccc(NC(=O)[C@H]2CC(=O)O[C@@H]2c2ccccc2)c(C)c1 | nt | i | nt | i | nt
CNC(=O)c1cccc(NC(=O)c2cc(-c3ccccc3)nc3c2cnn3C(C)C)c1 | i | i | 55.0 | i | i
COc1ccc(S(=O)(=O)Oc2ccc3c(c2)O/C(=C\c2cccnc2)C3=O)cc1 | i | i | 43 | i | i
Cn1c(N)c(C(=O)COC(=O)c2cc(C3CC3)nc3ccccc23)c(=O)n(Cc2ccccc2)c1=O | i | i | 40.1 | i | i
O=C(NCc1ccccc1)C1CCC(CNS(=O)(=O)c2cccs2)CC1 (stereo not drawn) | i | i | 42 | i | i
O=C(Nc1ccc(F)cc1)OCc1cn(Cc2cccc(F)c2)nn1 | nt | i | nt | i | nt
Cc1ccc(OCC(=O)N/N=C\c2cn(Cc3ccccc3)c3ccccc23)cc1C | i | i | 41 | i | i
O=C(COc1ccccc1)NCC(=O)N/N=C/c1ccc(O)cc1O | i | i | 42 | i | i
CC(=O)OCCCNc1cc(Sc2ccc(C)cc2)c2nonc2c1[N+](=O)[O-] | i | i | 67 | i | 86
CC(=C/C(=O)O)/C(=C\c1ccc(Br)o1)C(=O)O | i | i | i | i | nt
CC(NCc1ccco1)C(=O)N1CCCN(C)CC1 (stereo not drawn) | nt | i | nt | i | nt
COC1=C[C@H](C(=O)NCc2ccc(Cl)cc2)C(C)C(c2ccccc2)CC1=O (stereo partly drawn) | nt | i | nt | i | nt
CCOc1cc(/C=C2/C(=O)ON=C2C)ccc1OCc1ccc(F)cc1 | i | i | 57 | i | 64
Cc1ccc2nc(-c3ccc(NC(=O)C(C)Sc4nncs4)cc3)sc2c1 (stereo not drawn) | i | i | 48.6 | i | i
Cc1cc(C)c2c(c1)/C(=C/C(=O)c1ccc(Br)s1)C(=O)N2 | i | i | 58 | i | 68
COc1cc2c3nnc(-c4ccccc4)c-3cn(Cc3ccccc3F)c2cc1OC | nt | i | 115 | i | 90
CC(=O)c1cccc(Nc2nc(-c3sc(N)nc3C)cs2)c1 | i | i | i | i | nt
O=C(CSc1nnc(-c2ccncc2)n1-c1ccc(Cl)cc1)c1ccc(Cl)c(Cl)c1 | nt | i | nt | i | nt
Nc1ccccc1C#CC(=O)c1ccccc1 | i | i | 71 | i | 83
O=c1cc(-c2ccc(O)c(O)c2)oc2cc(O[C@@H]3O[C@H](CO)[C@@H](O)[C@H](O)[C@H]3O)cc(O)c12 | i | nt | i | nt | nt
SMILES | Arr AP2 block | PLCg1 inh | NTR1 agonist | PLCb3 inh | NTR1 ag confirm
CCOc1c(OC(C)=O)ccc(/C=C/c2ccc3cccc(OC)c3n2)c1[N+](=O)[O-] | i | i | 42.1 | i | i
COC(=O)[C@]12C[C@H](CC(=O)N3CCC(c4ccccc4)CC3)C(=O)N(Cc3cccc4ccccc34)C1=C[C@H](C1CCCC1)O[C@@H]2C | nt | i | nt | i | nt
C(=C\c1nc(N2CCCCCC2)c2ccccc2n1)/c1ccccc1 | i | i | 41.6 | i | i
CCC(C)Sc1cccc(-c2nc3ccccn3c2NCc2ccccc2)c1 (stereo not drawn) | i | i | 40 | i | i
CC1/C(=N/O)CC(c2ccccc2)NC1c1ccccc1 (stereo not drawn) | i | i | i | i | nt
CCc1ccc2c(c1)/C(=C/C(=O)c1cccs1)C(=O)N2 | i | i | 42 | i | 57
